Measured values published in ChEMBL document CHEMBL1671716, “Antimicrobial susceptibility patterns for recent clinical isolates of anaerobic bacteria in South Korea” (2010).

Tests used:
Finegoldia magna [1] = experiment: Antimicrobial activity against Finegoldia magna after 48 hrs by agar dilution method in presence of 4 ug/ml beta-lactamase inhibitor Tazobactam; format: functional
Outline: (§1)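 CLSI agar dilution (M11-A7); inoculum 10^5 CFU applied by replicator; plates incubated anaerobically 48 h at 37°C. For piperacillin-tazobactam, tazobactam held constant at 4 μg/ml.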

Finegoldia magna [2] = experiment: Antimicrobial activity against Finegoldia magna assessed as percent susceptible isolates after 48 hrs by agar dilution method in presence of 4 ug/ml beta-lactamase inhibitor Tazobactam; format: functional; outline: as §1
Hoylesella oralis = experiment: Antimicrobial activity against Prevotella oralis assessed as percent susceptible isolates after 48 hrs by agar dilution method in presence of 4 ug/ml beta-lactamase inhibitor Tazobactam; format: functional
Prevotella buccae [3] = experiment: Antimicrobial activity against Prevotella buccae assessed as percent resistant isolates after 48 hrs by agar dilution method in presence of 4 ug/ml beta-lactamase inhibitor Tazobactam; format: functional, Segatella buccae
Outline: (§2)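 CLSI agar dilution on recent Korean clinical anaerobe isolates. Inoculum 10^5 CFU per spot by replicator. Plates incubated in an anaerobic chamber at 37°C for 48 h. For piperacillin plus tazobactam, tazobactam was held constant at 4 μg/ml. Resistance and susceptibility rates derived from MICs.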

[4] = test system: Parabacteroides distasonis; experiment: Antimicrobial activity against Bacteroides distasonis assessed as percent resistant isolates after 48 hrs by agar dilution method in presence of 4 ug/ml beta-lactamase inhibitor Tazobactam; format: functional; outline: as §2
[5] = test system: Parabacteroides distasonis; experiment: Antimicrobial activity against Bacteroides distasonis assessed as percent susceptible isolates after 48 hrs by agar dilution method in presence of 4 ug/ml beta-lactamase inhibitor Tazobactam; format: functional
Eggerthella lenta [6] = experiment: Antimicrobial activity against Eubacterium lentum after 48 hrs by agar dilution method in presence of 4 ug/ml beta-lactamase inhibitor Tazobactam; format: functional; outline: as §1
[7] = test system: Peptoniphilus asaccharolyticus; experiment: Antimicrobial activity against Peptoniphilus asaccharolyticus assessed as percent resistant isolates after 48 hrs by agar dilution method in presence of 4 ug/ml beta-lactamase inhibitor Tazobactam; format: functional; outline: as §2
Eggerthella lenta [8] = experiment: Antimicrobial activity against Eubacterium lentum assessed as percent resistant isolates after 48 hrs by agar dilution method in presence of 4 ug/ml beta-lactamase inhibitor Tazobactam; format: functional; outline: as §2
Phocaeicola vulgatus [9] = experiment: Antimicrobial activity against Bacteroides vulgatus assessed as percent resistant isolates after 48 hrs by agar dilution method in presence of 4 ug/ml beta-lactamase inhibitor Tazobactam; format: functional; outline: as §2
Eubacterium sp. = experiment: Antimicrobial activity against Eubacterium sp. assessed as percent resistant isolates after 48 hrs by agar dilution method in presence of 4 ug/ml beta-lactamase inhibitor Tazobactam; format: functional; outline: as §2
Prevotella buccae [10] = experiment: Antimicrobial activity against Prevotella buccae after 48 hrs by agar dilution method in presence of 4 ug/ml beta-lactamase inhibitor Tazobactam; format: functional; conditions: Segatella buccae; outline: as §1
Prevotella intermedia [11] = experiment: Antimicrobial activity against Prevotella intermedia after 48 hrs by agar dilution method in presence of 4 ug/ml beta-lactamase inhibitor Tazobactam; format: functional; outline: as §1
Actinomyces naeslundii [12] = experiment: Antimicrobial activity against Actinomyces naeslundii assessed as percent resistant isolates after 48 hrs by agar dilution method in presence of 4 ug/ml beta-lactamase inhibitor Tazobactam; format: functional; outline: as §2
Actinomyces naeslundii [13] = experiment: Antimicrobial activity against Actinomyces naeslundii after 48 hrs by agar dilution method in presence of 4 ug/ml beta-lactamase inhibitor Tazobactam; format: functional
Outline: (§3)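 MICs by CLSI agar dilution for piperacillin combined with tazobactam, with tazobactam held constant at 4 μg/ml. Clinical anaerobe isolates inoculated at 10^5 CFU by Steers replicator. Plates kept in an anaerobic chamber at 37°C for 48 h.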

[14] = test system: Bacteroides thetaiotaomicron; experiment: Antimicrobial activity against Bacteroides thetaiotaomicron after 48 hrs by agar dilution method in presence of 4 ug/ml beta-lactamase inhibitor Tazobactam; format: functional; outline: as §3
Prevotella intermedia [15] = experiment: Antimicrobial activity against Prevotella intermedia assessed as percent resistant isolates after 48 hrs by agar dilution method in presence of 4 ug/ml beta-lactamase inhibitor Tazobactam; format: functional; outline: as §2
[16] = test system: Parabacteroides distasonis; experiment: Antimicrobial activity against Bacteroides distasonis after 48 hrs by agar dilution method in presence of 4 ug/ml beta-lactamase inhibitor Tazobactam; format: functional; outline: as §3
Bacteroides fragilis [17] = experiment: Antimicrobial activity against Bacteroides fragilis after 48 hrs by agar dilution method in presence of 4 ug/ml beta-lactamase inhibitor Tazobactam; format: functional; outline: as §3
Actinomyces israelii [18] = experiment: Antimicrobial activity against Actinomyces israelii assessed as percent resistant isolates after 48 hrs by agar dilution method in presence of 4 ug/ml beta-lactamase inhibitor Tazobactam; format: functional; outline: as §2
Bacteroides ovatus [19] = experiment: Antimicrobial activity against Bacteroides ovatus after 48 hrs by agar dilution method in presence of 4 ug/ml beta-lactamase inhibitor Tazobactam; format: functional; outline: as §3
Bacteroides fragilis [20] = experiment: Antimicrobial activity against Bacteroides fragilis assessed as percent susceptible isolates after 48 hrs by agar dilution method in presence of 4 ug/ml beta-lactamase inhibitor Tazobactam; format: functional
Actinomyces israelii [21] = experiment: Antimicrobial activity against Actinomyces israelii after 48 hrs by agar dilution method in presence of 4 ug/ml beta-lactamase inhibitor Tazobactam; format: functional; outline: as §3
[22] = test system: Bacteroides thetaiotaomicron; experiment: Antimicrobial activity against Bacteroides thetaiotaomicron assessed as percent susceptible isolates after 48 hrs by agar dilution method in presence of 4 ug/ml beta-lactamase inhibitor Tazobactam; format: functional
[23] = test system: Peptostreptococcus anaerobius; experiment: Antimicrobial activity against Peptostreptococcus anaerobius after 48 hrs by agar dilution method in presence of 4 ug/ml beta-lactamase inhibitor Tazobactam; format: functional; outline: as §1
Bacteroides fragilis [24] = experiment: Antimicrobial activity against Bacteroides fragilis assessed as percent resistant isolates after 48 hrs by agar dilution method in presence of 4 ug/ml beta-lactamase inhibitor Tazobactam; format: functional; outline: as §2
Phocaeicola vulgatus [25] = experiment: Antimicrobial activity against Bacteroides vulgatus after 48 hrs by agar dilution method in presence of 4 ug/ml beta-lactamase inhibitor Tazobactam; format: functional; outline: as §3
[26] = test system: Bifidobacterium adolescentis; experiment: Antimicrobial activity against Bifidobacterium adolescentis assessed as percent resistant isolates after 48 hrs by agar dilution method in presence of 4 ug/ml beta-lactamase inhibitor Tazobactam; format: functional; outline: as §2
Clostridium perfringens = experiment: Antimicrobial activity against Clostridium perfringens after 48 hrs by agar dilution method in presence of 4 ug/ml beta-lactamase inhibitor Tazobactam; format: functional
Outline: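 Agar dilution per CLSI on Korean clinical C. perfringens isolates. Tazobactam at a fixed 4 μg/ml with piperacillin. 10^5 CFU spotted by replicator, then 48 h at 37°C in an anaerobic chamber. MIC read.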

Bifidobacterium sp. [27] = experiment: Antimicrobial activity against Bifidobacterium sp. after 48 hrs by agar dilution method in presence of 4 ug/ml beta-lactamase inhibitor Tazobactam; format: functional; outline: as §3
Bacteroides ovatus [28] = experiment: Antimicrobial activity against Bacteroides ovatus assessed as percent susceptible isolates after 48 hrs by agar dilution method in presence of 4 ug/ml beta-lactamase inhibitor Tazobactam; format: functional
Anaerococcus prevotii = experiment: Antimicrobial activity against Anaerococcus prevotii assessed as percent susceptible isolates after 48 hrs by agar dilution method in presence of 4 ug/ml beta-lactamase inhibitor Tazobactam; format: functional
Bifidobacterium sp. [29] = experiment: Antimicrobial activity against Bifidobacterium sp. assessed as percent resistant isolates after 48 hrs by agar dilution method in presence of 4 ug/ml beta-lactamase inhibitor Tazobactam; format: functional; outline: as §2

With `CCN1CCN(C(=O)N[C@@H](C(=O)N[C@@H]2C(=O)N3[C@@H]2SC(C)(C)[C@@H]3C(=O)O)c2ccccc2)C(=O)C1=O` [PIPERACILLIN] the MIC50 (Finegoldia magna [1]) was 0.06 µg/mL, the MIC90 (Finegoldia magna [1]) was 0.125 µg/mL and the Activity (Finegoldia magna [2]) was 100%. The Activity (Hoylesella oralis) was 100%, the Activity (Prevotella buccae [3]) was 0% and the Activity [4] was 7%. For the same compound, the Activity [5] was 89%, the MIC50 (Eggerthella lenta [6]) was 0.5 µg/mL and the MIC90 (Eggerthella lenta [6]) was 8 µg/mL. It also gave an Activity [7] of 0%, an Activity (Eggerthella lenta [8]) of 0% and an Activity (Phocaeicola vulgatus [9]) of 7%. For the same compound, the Activity (Eubacterium sp.) was 0%, the MIC50 (Prevotella buccae [10]) was ≤ 0.03 µg/mL and the MIC90 (Prevotella buccae [10]) was 4 µg/mL. For the same compound, the MIC50 (Prevotella intermedia [11]) was ≤ 0.03 µg/mL, the MIC90 (Prevotella intermedia [11]) was ≤ 0.03 µg/mL and the Activity (Actinomyces naeslundii [12]) was 0%. For the same compound, the MIC50 (Actinomyces naeslundii [13]) was 0.5 µg/mL, the MIC90 (Actinomyces naeslundii [13]) was 8 µg/mL and the MIC50 [14] was 8 µg/mL. The MIC90 [14] was 64 µg/mL, the Activity (Prevotella intermedia [15]) was 0% and the MIC50 [16] was 8 µg/mL. The MIC90 [16] was 64 µg/mL, the MIC50 (Bacteroides fragilis [17]) was 1 µg/mL and the MIC90 (Bacteroides fragilis [17]) was 4 µg/mL. It also gave an Activity (Actinomyces israelii [18]) of 0%, an MIC50 (Bacteroides ovatus [19]) of 8 µg/mL and an MIC90 (Bacteroides ovatus [19]) of 64 µg/mL. The Activity (Bacteroides fragilis [20]) was 97%, the MIC50 (Actinomyces israelii [21]) was 0.5 µg/mL and the MIC90 (Actinomyces israelii [21]) was 8 µg/mL. It also gave an Activity [22] of 89%, an MIC50 [23] of 0.25 µg/mL and an MIC90 [23] of 16 µg/mL. It also gave an Activity (Bacteroides fragilis [24]) of 2%, an MIC50 (Phocaeicola vulgatus [25]) of 8 µg/mL and an MIC90 (Phocaeicola vulgatus [25]) of 64 µg/mL. The Activity [26] was 0%, the MIC50 (Clostridium perfringens) was 0.25 µg/mL and the MIC90 (Clostridium perfringens) was 0.5 µg/mL. The MIC50 (Bifidobacterium sp. [27]) was 0.5 µg/mL, the MIC90 (Bifidobacterium sp. [27]) was 8 µg/mL and the Activity (Bacteroides ovatus [28]) was 89%. It also gave an Activity (Anaerococcus prevotii) of 100% and an Activity (Bifidobacterium sp. [29]) of 0%.
